According to PubChem BioAssay AID588478 (ICCB-Longwood Screening Facility, Harvard Medical School, 2011):
The campaign covered roughly 330,000 compounds. About 1,100 (0.33%) were called active.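 The calls were made as follows: active = mean inhibition over replicate wells above about 20% (limit read from the data); inactive = the rest.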 The sample as a whole holds a higher share of actives than the screen did.

target: Ubiquitin carboxyl-terminal hydrolase isozyme L5 (Homo sapiens) (UniProt Q9Y5K5); assay: inhibitors of human UCH37 deubiquitinase, primary screen, biochemical, Ub-AMC cleavage, fluorescence (AID 588478); conditions: purified proteasome/UCH37, Ub-AMC cleavage fluorescence; stronger effect = higher value; concentration not given here;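 also: 0% = compound-free wells with enzyme and 100% = wells lacking proteasome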
Sequence (Q9Y5K5 whole entry, looked up): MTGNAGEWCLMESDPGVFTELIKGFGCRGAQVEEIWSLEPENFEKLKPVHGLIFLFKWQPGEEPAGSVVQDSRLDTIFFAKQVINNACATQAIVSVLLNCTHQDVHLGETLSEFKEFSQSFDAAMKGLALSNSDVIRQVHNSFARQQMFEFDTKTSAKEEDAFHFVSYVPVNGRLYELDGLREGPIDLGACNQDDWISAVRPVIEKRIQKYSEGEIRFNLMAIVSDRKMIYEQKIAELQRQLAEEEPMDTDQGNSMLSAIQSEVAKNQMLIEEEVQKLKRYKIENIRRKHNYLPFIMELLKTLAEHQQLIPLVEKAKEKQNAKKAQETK
Method in brief: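 Test system – human UCH37 enzyme supplied as purified proteasome complex · Incubation – 30 min preincubation with enzyme, 25 min cleavage at room temperature · Detection – AMC fluorescence from Ub-AMC cleavage, excitation 355 nm, emission 460 nm · Benchmarks – no-proteasome wells (full inhibition) and compound-free wells (no inhibition)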

Row | Compound | inhibition
1 | CCOc1ccccc1C=c1sc2nc(-c3ccco3)nn2c1=O | 3.89% (inactive)
2 | Cc1ccc(Cn2nnc3c(=O)[nH]c(C4CCN(S(=O)(=O)/C=C/c5ccccc5)CC4)nc32)cc1 | 0.769% (inactive)
3 | COc1ccc2ccccc2c1C=NNC(=S)Nc1cc(S(=O)(=O)N2CCOCC2)ccc1N1CCOCC1 | -8.36% (inactive)
4 | CCOC(=O)c1ccccc1OC(=O)Oc1ccccc1C(=O)OCC | 2.7% (inactive)
5 | CC(C)(C)c1ccc(C=NNC(=S)Nc2cccnc2)cc1 | 2.4% (inactive)
6 | O=C(CCCCO)CCCCCCCCC1NC(CO)C(O)C1O[C@@H]1OC(CO)C(O)C(O)C1O (stereo partly drawn) | 1.76% (inactive)
7 | O=C(NN=Cc1ccc(O)cc1)c1csc2ccccc12 | 3.7% (inactive)
8 | CC(Oc1cccc(Cl)c1)c1ccnc2nc(N=CN(C)C)nn12 (stereo not drawn) | -41% (inactive)
9 | Cc1ccc(Nc2cc(C)nc3c(C)ccc([N+](=O)[O-])c23)cc1 | 42.3% (active)
10 | CCOc1ccc(C=NNC(=O)c2nnn(-c3nonc3N)c2COc2ccc(F)cc2)cc1 | -139% (inactive)
11 | CCOC(=O)N1CCN(C(=O)CNC(=O)Cc2ccc(Cl)cc2)CC1 | 33.3% (active)
12 | Cn1cccc1/C=C1\SC(=S)N(NC(=O)c2ccc(Cl)cc2)C1=O | 1.88% (inactive)
13 | CCS(=O)(=O)N1CCCC(C(=O)NCCCN(C)Cc2ccccc2)C1 (stereo not drawn) | 29% (active)
14 | O=C(NN=Cc1ccco1)c1cc(=O)[nH]c2ccccc12 | 7.58% (inactive)
15 | C=CCn1c(=C(C#N)c2nnc3n2CCCCC3)sc(=Cc2ccc(Cl)cc2)c1=O | 8.49% (inactive)
16 | Oc1ccc(C=NNc2cccc3cccnc23)c(O)c1 | 1.33% (inactive)
17 | Cc1ccc(C=NN2CCN(Cc3ccccc3)CC2)o1 | 1.82% (inactive)
18 | C=CCc1c(C)nc(-c2ccccc2)nc1NN=C(C)c1ccc(N)cc1 | 5.32% (inactive)
19 | O=C(c1ccc2c(c1)OCO2)N1CCN(C(=O)c2ccco2)CC1 | 0.962% (inactive)
20 | O=C(CN1CCN(C(=O)c2ccco2)CC1)Nc1ccc2c(c1)OCO2 | 1.43% (inactive)
21 | CCC(C)C(C)=NNC(=O)c1ccc(COc2ccc(Cl)c(C)c2)cc1 (stereo not drawn) | 1.66% (inactive)
22 | CCCOc1ccc(CNC(=O)C2CCN(c3nn4c(=O)cc(C)nc4s3)CC2)cc1 | 1.32% (inactive)
23 | COc1ccccc1/C=C/C=NN1CCN(Cc2ccc(Cl)cc2)CC1 | 5.57% (inactive)
24 | COc1ccc(NC(=O)ON=Cc2ccccc2)cc1 | 2.45% (inactive)

Row | Compound | inhibition
25 | COC(=O)[C@H](C)[C@H]1C[C@]1(C)[C@H](NC(=O)OCc1ccccc1)c1ccccc1 | 31% (active)
26 | CCOC(=O)c1c(N=CC2=C(O)CC(C)(C)CC2=O)sc(C)c1C | -1.87% (inactive)
27 | CCOC(=O)c1cccc(NC(=O)CCn2nnc3ccccc32)c1 | 0.741% (inactive)
28 | CC(C)NC(=O)CC(=O)NN=Cc1ccccc1F | 4.78% (inactive)
29 | Cc1cc(C)n(C(=O)C(C#N)=NNc2cc(Cl)cc(Cl)c2)n1 | 7.62% (inactive)
30 | CC1(OC(=O)CCc2ccccc2)C(=O)C=C2C=C(c3ccc(C#N)cc3)N(CCc3ccccn3)C=C2C1=O (stereo not drawn) | 0.0366% (inactive)
31 | CC(=O)OC[C@H]1O[C@@H](ON=C[C@@H](C)[C@H](OCc2ccccc2)C(C)C)[C@H](OC(C)=O)[C@@H](OC(C)=O)[C@@H]1OC(C)=O | 1.03% (inactive)
32 | CCOC(=O)c1c(C)[nH]c2c1-c1ccccc1C(=O)C2=O | 72.6% (active)
33 | CCC(=O)Nc1ccc(C(=O)N2CCN(C(=O)c3ccco3)CC2)cc1 | 31.4% (active)
34 | Cc1cc([N+](=O)[O-])cc(C=Nn2c(C)nc3ccccc3c2=O)c1O | 12.9% (inactive)
35 | Cc1ccc2nc(C(Cl)(Cl)Cl)nc(NN=Cc3ccc([N+](=O)[O-])cc3)c2c1 | -0.00251% (inactive)
36 | CC(=O)CC(CC(=O)NC1CCCCC1)c1ccccc1 (stereo not drawn) | 3.65% (inactive)
37 | CC(C)(C)NN=Cc1cc(Cl)cc([N+](=O)[O-])c1O | 6.29% (inactive)
38 | CC(C)(C)OC(=O)CNC(=O)c1[nH]cnc1C(=O)N[C@@H](Cc1ccccc1)C(=O)OCc1ccccc1 | 0.224% (inactive)
39 | Cn1nnnc1SCC(=O)N1CCN(C(c2ccccc2)c2ccccc2)CC1 | 2.55% (inactive)
40 | Cc1ccc(NC(=O)ON=Cc2ccc(F)cc2)cc1 | 5.21% (inactive)
41 | CCSc1nc(C)nc2c1oc1ccccc12 | 22.4% (active)
42 | CC(=NNC(=O)c1nnn(-c2nonc2N)c1CSc1ccc(Cl)cc1)c1ccco1 | 0.0783% (inactive)
43 | Cc1nc(NC(=O)C2CCCCC2)sc1C | 1.92% (inactive)
44 | CC(OC(=O)c1c(F)cccc1F)C(=O)NCCC1=CCCCC1 (stereo not drawn) | 29% (active)
45 | O=[N+]([O-])c1cc(S(=O)(=O)N2CCCC2)ccc1NN=Cc1cccnc1 | 3.11% (inactive)
46 | CCOc1cc(C=NNC(=O)C(=O)N2CCCC2)ccc1O | 7.79% (inactive)
47 | Cc1nnsc1C(=O)NN=Cc1ccccc1 | -1.09% (inactive)
48 | COc1cc(C=Nn2c(C)nc3ccccc3c2=O)ccc1O | 12.2% (inactive)

Row | Compound | inhibition
49 | Cc1cnc(NC(=O)C2CCCC2)s1 | 31% (active)
50 | Oc1ccc(C=NNC2=NCCCCC2)c(O)c1 | -24.8% (inactive)
51 | CC(CC(C)(C)c1ccccc1)=NNS(=O)(=O)c1ccccc1 | 3.32% (inactive)
52 | CN(C)c1ccc(C=NNC(=O)c2nonc2N)cc1[N+](=O)[O-] | 20.3% (active)
53 | CCN(CC)C(=O)N(CC)Cc1ccccc1 | -0.131% (inactive)
54 | C[n+]1cn(N=Cc2ccccc2)c2ccccc21 | 0.369% (inactive)
55 | COc1cc(NS(=O)(=O)c2ccc(NC(=O)c3ccc([N+](=O)[O-])cc3)cc2)ncn1 | 4.65% (inactive)
56 | Oc1ccc(C=NNC(=S)Nc2cccnc2)c(O)c1O | 22.7% (active)
57 | C/C(C=NNC(=O)c1ccc2nc[nH]c2c1)=C/c1ccccc1 | 5.71% (inactive)
58 | COC(=O)c1ccc(C=NOCC(=O)NC2CCCCCCC2)cc1 | 0.759% (inactive)
59 | CC(=NNC(=O)Cc1c(Cl)cccc1Cl)c1cccnc1 | 4.49% (inactive)
60 | CN(C)/C=C(\C#N)C(=O)NN=Cc1ccccc1 | 6.55% (inactive)
61 | Cc1onc(C(=O)NN)c1C(=O)N1CCN(C(c2ccccc2)c2ccccc2)CC1 | 1.47% (inactive)
62 | COc1ccc(Cn2nnc3c(=O)[nH]c(C4CCN(C(=O)c5ccccc5Cl)CC4)nc32)cc1 | 35.6% (active)
63 | Cc1cccc(C(=O)ON=C(c2ccccc2)c2ccncc2)c1 | 3.58% (inactive)
64 | Cc1ccc(C=NNC(=O)c2cc([N+](=O)[O-])cc([N+](=O)[O-])c2)o1 | 5.25% (inactive)
65 | CN=C1C=C/C(=N/N=c2\ccn(O)cc2C)C=C1C | 23.6% (active)
66 | Cc1cc(Nc2ccc(N3CCOCC3)cc2)c2cccc(C)c2n1 | 9.4% (inactive)
67 | Cc1nn(C)c(C(=O)NN=Cc2cccnc2)c1Cl | 1.1% (inactive)
68 | O=c1[nH]n2c(=O)c3c([nH]c2c1N=Nc1ccccc1)CCC3 | 22.1% (active)
69 | CC(=NNC(=O)Cc1c[nH]c2ccccc12)c1ccc2ccccc2c1 | -2.68% (inactive)
70 | CCOC(=O)c1cc(C(C)=NOC(=O)c2ccc(C(C)(C)C)cc2)on1 | 4.76% (inactive)
71 | COc1nc(N(C)C)nc(N2CC(=O)N(CCNS(=O)(=O)c3ccc(C)cc3)C2=N)n1 | -1.6% (inactive)
72 | Cc1cc(=O)oc2c3c(ccc12)OCC3=NN | -22.9% (inactive)

Row | Compound | inhibition
73 | C[C@H](NC(=O)c1ccccc1Cl)C(=O)OCC(=O)N1CCN(c2ccccc2)CC1 | 0.507% (inactive)
74 | CCCCCCCCn1c2c(c(=N)c3c1CCC3)CCCC2 | 25.7% (active)
75 | COc1ccc(CCNC(=O)C2CCN(c3nn4c(=O)cc(C)nc4s3)CC2)cc1OC | 27.9% (active)
76 | C#CCOCCOCCOCCNc1nc(N2CCN(C(=O)[C@H](C(C)C)n3cc(CCO)nn3)CC2)nc(N2CCN(C(=O)[C@H]([C@@H](C)CC)n3cc(CCCN=C(N)N)nn3)CC2)n1 | 34.8% (active)
77 | COC(=O)Cc1cc(=O)[nH]c(N=C(N)Nc2ccc(C)cc2C)n1 | -0.633% (inactive)
78 | Cc1oc(N=Cc2cccc([N+](=O)[O-])c2)c(C#N)c1C | 4.11% (inactive)
79 | CON=C(C(=O)N[C@@H]1C(=O)N2C(C(=O)O)=C(COC(N)=O)CS[C@H]12)c1ccco1 | -2.85% (inactive)
80 | COc1ccc(C=NNc2nncn2N)cc1Br | 14.1% (inactive)
81 | COc1ccc(/C(O)=C2/C(=O)C(=O)N(CCCN(C)C)C2c2ccccc2)cc1OC (stereo not drawn) | 8.49% (inactive)
82 | O=C(NN=Cc1cccs1)c1cc(-c2ccc(Cl)s2)[nH]n1 | 4.08% (inactive)
83 | Cc1ccc(NC(=O)N2CCC(c3nc4c(nnn4Cc4c(F)cccc4Cl)c(=O)[nH]3)CC2)cc1 | 1.34% (inactive)
84 | O=C1c2ccccc2NC(c2ccc(-c3cccc(Cl)c3)o2)N1O (stereo not drawn) | -14.2% (inactive)
85 | CC(=NNC(=O)c1cccs1)c1ccc(NC(=O)COc2ccc(Cl)cc2)cc1 | -42% (inactive)
86 | CC(Oc1ccc(Cl)cc1)C(=O)NN=Cc1ccsc1 (stereo not drawn) | 0.279% (inactive)
87 | COC1(C2=NCCN2)COc2ccccc2O1 (stereo not drawn) | 22.9% (active)
88 | CN(C)c1nc(NN=Cc2c[nH]c3ccccc23)nc(N2CCOCC2)n1 | 5.58% (inactive)
89 | Cc1cc(C)nc(SCC(=O)N(C)C)n1 | 4.9% (inactive)
90 | O=C(N[C@@H](Cc1ccccc1)C(=O)OCc1ccccc1)c1nc[nH]c1C(=O)NC1CCNCC1 | -1.66% (inactive)
91 | CCOC(=O)N1CCN(C(=O)C(C)NC(=O)c2ccco2)CC1 (stereo not drawn) | 1.14% (inactive)
92 | O=C(O)c1ccc2c(c1)C(=O)N(c1ccc(/C=C/C(=O)c3ccccc3)cc1)C2=O | 8.59% (inactive)
93 | CCS(=O)(=O)C1=NSC2=NC(=O)/C(=C\c3cc(C)n(-c4cccc(OC)c4)c3C)C(=N)N21 | -8.8% (inactive)
